Data: ChEMBL document CHEMBL1148008, “Antimicrobial and cytotoxic activity of agelasine and agelasimine analogs” (Bioorg Med Chem, 2007)
Values after ≈ are worked out from the molar mass of the structure shown.

Key:
[1] = test system: Mycobacterium tuberculosis; test: Antimicrobial activity against Mycobacterium tuberculosis at 6.25 ug/mL after 20 hrs by broth microdilution method; format: functional
Staphylococcus aureus = test: Antibacterial activity against Staphylococcus aureus ATCC 25923 after 20 hrs by broth microdilution method; format: functional
In short: (§1)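 Strains grown 24 h at 35 °C on tryptone-soya agar. Colonies suspended in saline to 0.5 McFarland, then diluted 1:10 in Mueller-Hinton broth (~10⁷ CFU/mL). Inoculum added to twofold dilutions in broth (final 0.125–32 µg/mL) in triplicate. Incubated aerobically at 35 °C for 20 h. MIC is the lowest concentration giving complete growth inhibition. Repeated at least once; gentamycin/streptomycin served as QC.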

Escherichia coli = test: Antibacterial activity against Escherichia coli ATCC 25922 after 20 hrs by broth microdilution method; format: functional; details: ATCC 25922, 20 h; in short: as §1
U-937/GTB = test: Cytotoxicity against U937 GTB cells; format: functional, cell-based; details: Homo sapiens
In short: (§2)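 Fluorometric microculture cytotoxicity assay (FMCA) read-out; IC50 values reported.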

ACHN = test: Cytotoxicity against ACHN cells; format: functional, cell-based; details: Homo sapiens; in short: as §2
[2] = Cytotoxicity against RPMI 8226/s cells; format: functional, cell-based; details: Homo sapiens, RPMI8226/S; in short: as §2
[3] = Cytotoxicity against CEM/s cells; format: functional, cell-based; details: Homo sapiens; in short: as §2

CC(C)=CCC/C(C)=C\CC/C(C)=C/C[n+]1cn(C)c2ncnc(N)c21.[Cl-]
inhibition at 6.25 µg/mL [1]: 8%
MIC (Staphylococcus aureus; ATCC 25923, 20 h): 32 µg/mL
MIC (Escherichia coli): > 32 µg/mL

Cn1c[n+](Cc2ccccc2)c2/c(=N/OC(C)(C)C)[nH]cnc21
inhibition at 6.25 µg/mL [1]: 53%

C/C(=C\C[n+]1cn(C)c2nc[nH]/c(=N\OCc3ccccc3)c21)CCCC(C)CCCC(C)CCCC(C)C (stereo not drawn)
IC50 (U-937/GTB): 10.8 µM
IC50 (ACHN): 20.5 µM
IC50 [2]: 7.07 µM
inhibition at 6.25 µg/mL [1]: 72%
MIC (Staphylococcus aureus; ATCC 25923, 20 h): > 32 µg/mL
MIC (Escherichia coli): > 32 µg/mL
IC50 [3]: 6.3 µM

CO/N=c1\[nH]cnc2c1[n+](C/C=C(\C)CC/C=C(\C)CCC1CCCCC1)cn2C
MIC (Staphylococcus aureus; ATCC 25923, 20 h): 6 µg/mL
MIC (Escherichia coli): 16 µg/mL

CO/N=c1\[nH]cnc2c1[n+](C/C=C(\C)CCC=C(C)C)cn2C
IC50 (U-937/GTB): 17.5 µM
IC50 (ACHN): > 80 µM
IC50 [2]: 18.4 µM
MIC (Staphylococcus aureus; ATCC 25923, 20 h): > 32 µg/mL
MIC (Escherichia coli): > 32 µg/mL
IC50 [3]: 27.4 µM

CC(C)=CCC/C(C)=C/CC/C(C)=C/C[n+]1cn(C)c2ncnc(N)c21.[Cl-]
IC50 (U-937/GTB): > 80 µM
IC50 (ACHN): > 80 µM
IC50 [2]: > 80 µM
inhibition at 6.25 µg/mL [1]: 13%
MIC (Staphylococcus aureus; ATCC 25923, 20 h): > 32 µg/mL
MIC (Escherichia coli): > 32 µg/mL
IC50 [3]: > 80 µM

CC(C)=CCC/C(C)=C/CC/C(C)=C/CC/C(C)=C/Cn1cnc2ncnc(Cl)c21
IC50 (U-937/GTB): 5.07 µM
IC50 (ACHN): 6.75 µM
IC50 [2]: 5.2 µM
inhibition at 6.25 µg/mL [1]: 33%
MIC (Staphylococcus aureus; ATCC 25923, 20 h): > 32 µg/mL
MIC (Escherichia coli): > 32 µg/mL
IC50 [3]: 6.79 µM

Cn1cc[n+](Cc2ccccc2)c1
inhibition at 6.25 µg/mL [1]: 19%

COc1cccc2c1C(=O)c1c(O)c3c(c(O)c1C2=O)C[C@@](O)(C(=O)CO)C[C@@H]3O[C@H]1C[C@H](N)[C@H](O)[C@H](C)O1 [DOXORUBICIN]
IC50 (U-937/GTB): 0.11 µM
IC50 (ACHN): 14.2 µM
IC50 [2]: 0.13 µM
IC50 [3]: 0.18 µM

CC(=O)O[C@H]1C(=O)[C@@]2(C)[C@H]([C@H](OC(=O)c3ccccc3)[C@]3(O)C[C@H](OC(=O)[C@H](O)[C@@H](NC(=O)c4ccccc4)c4ccccc4)C(C)=C1C3(C)C)[C@]1(OC(C)=O)CO[C@@H]1C[C@@H]2O [PACLITAXEL]
IC50 (U-937/GTB): 0.0059 µM
IC50 (ACHN): 31.5 µM
IC50 [2]: 0.007 µM
IC50 [3]: 0.007 µM

CO/N=c1\[nH]cnc2c1[n+](Cc1ccccc1)cn2C
IC50 (U-937/GTB): > 80 µM
IC50 (ACHN): > 80 µM
IC50 [2]: > 80 µM
inhibition at 6.25 µg/mL [1]: 4%
MIC (Staphylococcus aureus; ATCC 25923, 20 h): > 32 µg/mL
MIC (Escherichia coli): > 32 µg/mL
IC50 [3]: > 80 µM

CC(C)=CCC/C(C)=C/CC/C(C)=C/CC/C(C)=C/C[n+]1cn(CCC#N)c2nc[nH]/c(=N\OCc3ccccc3)c21
IC50 (U-937/GTB): 24.2 µM
IC50 (ACHN): 38.9 µM
IC50 [2]: 9.46 µM
inhibition at 6.25 µg/mL [1]: 86%
MIC (Staphylococcus aureus; ATCC 25923, 20 h): > 32 µg/mL
MIC (Escherichia coli): > 32 µg/mL
IC50 [3]: 19.1 µM

GENTAMICIN
MIC (Staphylococcus aureus): 0.1 µg/mL

Cn1cnc(=N)c2c1ncn2Cc1ccccc1
inhibition at 6.25 µg/mL [1]: 0%

CC(C)=CCC/C(C)=C/CC/C(C)=C/CC/C(C)=C/Cn1cnc2c1C(=N)NCN2C
IC50 (U-937/GTB): > 80 µM
IC50 (ACHN): > 80 µM
IC50 [2]: 18.2 µM
inhibition at 6.25 µg/mL [1]: 99%
MIC (Staphylococcus aureus; ATCC 25923, 20 h): 8 µg/mL (≈ 18.9 µM)
MIC (Escherichia coli): 16 µg/mL (≈ 37.8 µM)
IC50 [3]: 21.7 µM

C=CC[n+]1cn(C)c2nc[nH]/c(=N\OC)c21
IC50 (U-937/GTB): > 80 µM
IC50 (ACHN): > 80 µM
IC50 [2]: > 80 µM
MIC (Staphylococcus aureus; ATCC 25923, 20 h): > 32 µg/mL
MIC (Escherichia coli): > 32 µg/mL
IC50 [3]: > 80 µM

CC(C)=CCC/C(C)=C/CC/C(C)=C/CC/C(C)=C/Cn1cnc2nc[nH]/c(=N\OCc3ccccc3)c21
IC50 (U-937/GTB): 11.2 µM
IC50 (ACHN): 27.4 µM
IC50 [2]: 10.9 µM
inhibition at 6.25 µg/mL [1]: 40%
MIC (Staphylococcus aureus; ATCC 25923, 20 h): > 32 µg/mL
MIC (Escherichia coli): > 32 µg/mL
IC50 [3]: 20.4 µM

Cn1cnc2c(N)[n+](Cc3ccccc3)cnc21.[Br-]
inhibition at 6.25 µg/mL [1]: 0%
MIC (Staphylococcus aureus; ATCC 25923, 20 h): > 32 µg/mL
MIC (Escherichia coli): > 32 µg/mL

Cn1c[n+](Cc2ccccc2)c2/c(=N/OCc3ccccc3)[nH]cnc21
inhibition at 6.25 µg/mL [1]: 0%

Cn1c[n+](Cc2ccccc2)c2ccccc21
inhibition at 6.25 µg/mL [1]: 19%
